The subject of series [1] is Caenorhabditis elegans. In words: Toxicity in adult L4/juvenile L1 stages of Caenorhabditis elegans N2 assessed as effect on egg production at 64 ug/ml incubated for 96 hrs measured every 12 hrs. Particulars: in vivo. Format: organism-based. The procedure, abridged:
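C. elegans N2 maintained on NGM agar at 22 °C. Compound mixed into molten NGM agar at 64 μg/mL. L4 adults, L1 juveniles and synchronized eggs transferred onto test plates and kept 96 h at 22 °C. Checked every 12 h for death, development and egg production. Gentamicin and […] as controls.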

Series [2] concerns Caenorhabditis elegans. In words: Toxicity in adult L4/juvenile L1 stages of Caenorhabditis elegans N2 assessed as deleterious effect on genotype at 64 ug/ml incubated for 96 hrs measured every 12 hrs. Format: organism-based. Particulars: in vivo.
The nature of series [3]: Selectivity index, ratio of CC50 for human A549 cells to MIC99 for Pseudomonas aeruginosa PAO1 ATCC 47085. The series is classed as toxicity, cell-based. Particulars: read-out: Selectivity Index. The procedure, abridged:
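CC50: HEK293T/17 or A549 cells seeded at 10⁴ per well in DMEM with 10% FBS at 37 °C, 5% CO2. After 24 h, wells PBS-washed and serially diluted compound applied for 48 h, with viability read by MTS and CC50 taken by nonlinear regression. MIC99 by CLSI broth microdilution, overnight at 37 °C without shaking, from three independent tests. SI = CC50/MIC99.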

Series [4] deals with Staphylococcus aureus. Briefly: Antibacterial activity against methicillin-resistant Staphylococcus aureus clinical isolate 20467BA SPA type 59 after 24 hrs by microbroth dilution method. The series is classed as functional. In outline: (§1)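 MRSA isolates from ICU surfaces, stored at −80 °C and grown in Mueller-Hinton broth. Overnight cultures diluted and added to serially diluted compound at ~10⁵ CFU/mL, broth microdilution. Plates incubated 24 h at 37 °C, growth read as absorbance at 620 nm. MIC99 taken as the lowest concentration giving complete growth inhibition.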
A general note: Dilution methods test growth across graded concentrations, often in twofold steps.

The test system of series [5] is Staphylococcus aureus. In words: Antibacterial activity against methicillin-resistant Staphylococcus aureus clinical isolate 30253CA SPA type 7 after 24 hrs by microbroth dilution method. Format: functional. The procedure, abridged: as §1
Series [6] has as its system Staphylococcus aureus. In words: Bactericidal activity against Staphylococcus aureus RN4220 ATCC 35556 in stationary-phase assessed as reduction in bacterial burden at 4 times MIC99 after 2 to 6 hrs by time-kill assay. The series is classed as functional, organism-based. In outline:
(§2)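 Overnight cultures washed and resuspended in PBS, then diluted 100-fold into LB (exponential-phase model) or into 1% PBS (stationary-phase model). Test agent added at 4× MIC99. Incubated at 37 °C with shaking at 200 rpm. CFU counted on LB agar at 0, 2, 4 and 6 h.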

A short description of series [7]: Selectivity index, ratio of CC50 for HEK293T/17 cells to MIC99 for methicillin-resistant Staphylococcus aureus clinical isolate.
Series [8] deals with Pseudomonas aeruginosa. Briefly: Bactericidal activity against Pseudomonas aeruginosa PAO1 ATCC 47085 in exponential-phase assessed as reduction in bacterial burden at 4 times MIC99 upto 6 hrs by time-kill assay. The series is classed as functional. In outline:
as §2

Series [9] deals with Staphylococcus aureus. In words: Antibacterial activity against methicillin-resistant Staphylococcus aureus clinical isolate 10076B SPA type 2 after 24 hrs by microbroth dilution method. The series is classed as functional. The procedure, abridged:
as §1

The subject of series [10] is Pseudomonas aeruginosa. In words: Antibiofilm activity against Pseudomonas aeruginosa PAO1 ATCC 47085 at 64 ug/ml after 24 hrs by crystal violet staining-based spectrophotometry. The series is classed as functional, organism-based. The procedure, abridged:
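PAO1 grown 2 h in LB at 37 °C with shaking, then diluted 1:1000 in 10% LB-PBS to 3 × 10⁵ CFU/mL and mixed with serially diluted compound. Biofilms grown on peg lids 24 h at 37 °C, static. Pegs washed, stained with 0.1% crystal violet for 15 min, dye eluted in 95% ethanol and read at 600 nm. Control was 10% LB-PBS.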

Series [11] deals with Staphylococcus aureus. Briefly: Antibacterial activity against methicillin-resistant Staphylococcus aureus clinical isolate 20225B SPA type 15 after 24 hrs by microbroth dilution method. Format: functional. In outline:
as §1

For series [12], the system named is Staphylococcus aureus. In words: Antibacterial activity against Staphylococcus aureus RN4220 ATCC 35556 in early exponential-phase assessed as numerous spherical double layered mesosome like structures at 2 times MIC99 after 30 to 60 mins by transmission electron microscopy. The series is classed as functional, organism-based. The procedure, abridged:
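Cells grown in LB to early exponential phase (OD600 ~0.4). Exposed to 2× MIC99 for 15–60 min, washed twice in phosphate buffer, fixed in 2.5% glutaraldehyde, then imaged by transmission electron microscopy.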

Series [13] in a line: Cytotoxicity against HEK293T/17 cells after 48 hrs by MTS conversion assay. Particulars: human. The series is classed as cell-based, HEK-293T. In outline:
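HEK293T/17 and A549 cells maintained in DMEM with 10% FBS at 37 °C, 5% CO2. Seeded at 10⁴ cells per well; after 24 h, washed with PBS and exposed to serially diluted compound for 48 h. Viability read by MTS conversion. CC50 obtained by nonlinear regression.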
For orientation: Formazan colour is commonly taken as a measure of viable cells.

Series [14] has as its system Staphylococcus aureus. In words: Bactericidal activity against Staphylococcus aureus RN4220 ATCC 35556 assessed as reduction in bacterial burden at 4 times MIC99. Format: functional.
Series [15] concerns Pseudomonas aeruginosa. Briefly: Antibacterial activity against Pseudomonas aeruginosa PAO1 ATCC 47085 assessed as increase in outer membrane permeability at 1 to 4 times MIC99 by fluorescent probe 1-N-phenylnaphthylamine based fluorescence assay. Format: functional, organism-based. The procedure, abridged:
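PAO1 cells harvested at OD600 ~0.5, washed, and resuspended in 5 mM HEPES pH 7.2 with 10 μM NPN (final) and 10 mM sodium azide (final). Held 30 min at room temperature in the dark. Compound added at 4× or 1× MIC99 and NPN fluorescence recorded continuously (ex 350/em 420 nm). Gentamicin at 4× MIC99 as positive control. Three independent experiments.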

For series [16], the system named is Staphylococcus aureus. Briefly: Antibacterial activity against Staphylococcus aureus RN4220 ATCC 35556 incubated overnight by microbroth dilution method. Format: functional. The procedure, abridged: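 Bacteria grown in LB medium. CLSI microbroth dilution in 96-well plates, overnight at 37 °C without shaking. MIC99 taken as the lowest concentration giving complete growth inhibition. Three independent determinations, reported as mean ± SD.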

For series [17], the system named is Staphylococcus aureus. In words: Bactericidal activity against Staphylococcus aureus RN4220 ATCC 35556 in exponential-phase assessed as reduction in bacterial burden at 4 times MIC99 after 2 to 6 hrs by time-kill assay. The series is classed as functional, organism-based. In outline: as §2
The test system of series [18] is Pseudomonas aeruginosa. In words: Potentiation of kanamycin-induced antibacterial activity against Pseudomonas aeruginosa PAO1 ATCC 47085 assessed as kanamycin MIC at 0.5 times MIC99 after 24 hrs by checkerboard assay (reference value: 64 ug/ml). The series is classed as functional. The following applies: PAO1 ATCC 47085, 24 h. In outline: (§3)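 Checkerboard assay: compound serially diluted along one axis of a 96-well plate and antibiotic along the other, in LB. Each well inoculated with 2 × 10⁴ CFU and incubated 24 h at 37 °C. ΣFIC = FIC A + FIC B, where each FIC is the combination MIC99 divided by the MIC99 of that drug alone.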

Series [19] deals with Staphylococcus aureus. In words: Antibacterial activity against Staphylococcus aureus RN4220 ATCC 35556 at 0.5 times MIC99 after 24 hrs by checkerboard assay in presence of kanamycin. The series is classed as functional. The procedure, abridged:
as §3

The test system of series [20] is Pseudomonas aeruginosa. Briefly: Bactericidal activity against Pseudomonas aeruginosa PAO1 ATCC 47085 assessed as reduction in bacterial burden at 0.5 times MIC99 after 3 to 24 hrs by time kill assay in presence of 0.5 times MIC99 of kanamycin relative to control. The series is classed as functional, organism-based. The procedure, abridged: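 Combination time-kill in LB at 1 × 10⁶ CFU/mL starting inoculum. Arms were compound or kanamycin alone at 1× and 0.5× MIC99, and the two combined at 0.5× MIC99 each. Incubated at 37 °C with shaking at 300 rpm. Viable counts taken by dilution and plating on LB agar at 0, 3, 6 and 24 h.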

Active and inactive are the calls of the source. The rule behind the calls is not given here.

Consider `Cl.Cl.S=C(NCCCNCCCCCNCCCNC(=S)NCC(c1ccccc1)c1ccccc1)NCC(c1ccccc1)c1ccccc1`, for which the Activity result in series [1] is given as “Non-toxic”; in series [2] it was “Non-toxic”; in series [8], 4 deltalog10CFU/ml; in series [14] it was over 2 deltalog10CFU/ml. Further, in series [3], the selectivity ratio stood at 8. Besides, the MIC99 amounted to 1 µg/mL in series [4]; 1 µg/mL in [5]; 1 µg/mL in [9]; 1 µg/mL in series [11]; 2 µg/mL in series [16]; 8 µg/mL in series [18]. The result in [6], in [10], in series [12], in [15], in [17] and in series [20] was Active. For the same molecule, the “Selectivity Index” value in series [7] is 32. The molecule further gave a CC50 at 48 h in series [13] of 32 µg/mL. Further, the “fractional inhibitory concentration index (FICI)” value in series [19] is reported as 0.25.

As usually defined, the MIC99 is the lowest concentration that inhibits either 99% of growth or 99% of the strains tested, depending on the study. Usually CC50 stands for the concentration that lowers cell viability or growth by half.

These data come from ChEMBL document CHEMBL3804769, “Antibacterial Diamines Targeting Bacterial Membranes” (J Med Chem, 2016).
